Assays:
Format in all cases: functional
SF-539 = test: Cytotoxicity against human SF539 cells assessed as cell growth at 10 uM; details: read-out: Activity
Summary of the method: (§1)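 NCI-60 screen: cells grown in RPMI 1640 with 5% FBS and 2 mM L-glutamine, plated at 5000–40,000 cells/well according to doubling time, and preincubated 24 h at 37 °C, 5% CO2. The single 10 µM dose (DMSO stock) was added, then incubated 48 h. Cells were TCA-fixed and stained with 0.4% SRB, read at 515 nm, and growth % calculated against time-zero and control plates.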

SNB-19 = test: Cytotoxicity against human SNB19 cells assessed as cell growth at 10 uM; details: read-out: Activity; summary of the method: as §1
SNB-75 = test: Cytotoxicity against human SNB75 cells assessed as cell growth at 10 uM; details: read-out: Activity; summary of the method: as §1
U-251 = test: Cytotoxicity against human U251 cells assessed as cell growth at 10 uM; details: read-out: Activity; summary of the method: as §1
LOX IMVI = test: Cytotoxicity against human LOXIMVI cells assessed as cell growth at 10 uM; details: read-out: Activity; summary of the method: as §1
Malme-3M = test: Cytotoxicity against human MALME-3M cells assessed as cell growth at 10 uM; details: read-out: Activity; summary of the method: as §1
M14 = test: Cytotoxicity against human M14 cells assessed as cell growth at 10 uM; details: read-out: Activity; summary of the method: as §1
MDA-MB-435 = test: Cytotoxicity against human MDA-MB-435 cells assessed as cell growth at 10 uM; details: read-out: Activity; summary of the method: as §1
SK-MEL-2 = test: Cytotoxicity against human SK-MEL-2 cells assessed as cell growth at 10 uM; details: read-out: Activity; summary of the method: as §1
SK-MEL-28 = test: Cytotoxicity against human SK-MEL-28 cells assessed as cell growth at 10 uM; details: read-out: Activity; summary of the method: as §1
SK-MEL-5 = test: Cytotoxicity against human SK-MEL-5 cells assessed as cell growth at 10 uM; details: read-out: Activity; summary of the method: as §1
UACC-257 = test: Cytotoxicity against human UACC257 cells assessed as cell growth at 10 uM; details: read-out: Activity; summary of the method: as §1
UACC-62 = test: Cytotoxicity against human UACC62 cells assessed as cell growth at 10 uM; details: read-out: Activity; summary of the method: as §1
IGROV-1 = test: Cytotoxicity against human IGROV1 cells assessed as cell growth at 10 uM; details: read-out: Activity
Summary of the method: (§2)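 Single-dose NCI-60 screen at 10 µM. Cells were grown in RPMI 1640 with 5% FBS and 2 mM L-glutamine, then treated for 48 h at 37 °C. Protein was measured by SRB staining with absorbance at 515 nm. Percentage growth was recorded, and inhibition percentage was calculated as 100 minus growth percentage.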

OVCAR-3 = test: Cytotoxicity against human OVCAR-3 cells assessed as cell growth at 10 uM; details: read-out: Activity; summary of the method: as §1
OVCAR-4 = test: Cytotoxicity against human OVCAR4 cells assessed as cell growth at 10 uM; details: read-out: Activity; summary of the method: as §1
OVCAR-5 = test: Cytotoxicity against human OVCAR5 cells assessed as cell growth at 10 uM; details: read-out: Activity; summary of the method: as §1
OVCAR-8 = test: Cytotoxicity against human OVCAR8 cells assessed as cell growth at 10 uM; details: read-out: Activity; summary of the method: as §1
NCI/ADR-RES = test: Cytotoxicity against human NCI/ADR-RES cells assessed as cell growth at 10 uM; details: read-out: Activity; summary of the method: as §1
SK-OV-3 = test: Cytotoxicity against human SKOV3 cells assessed as cell growth at 10 uM; details: read-out: Activity; summary of the method: as §1
786-0 = test: Cytotoxicity against human 786-0 cells assessed as cell growth at 10 uM; details: read-out: Activity; summary of the method: as §2
A498 = test: Cytotoxicity against human A498 cells assessed as cell growth at 10 uM; details: read-out: Activity; summary of the method: as §2
ACHN = test: Cytotoxicity against human ACHN cells assessed as cell growth at 10 uM; details: read-out: Activity; summary of the method: as §2
CAKI-1 = test: Cytotoxicity against human Caki1 cells assessed as cell growth at 10 uM; details: read-out: Activity; summary of the method: as §2
RXF 393 = test: Cytotoxicity against human RXF393 cells assessed as cell growth at 10 uM; details: read-out: Activity; summary of the method: as §1
SN12C = test: Cytotoxicity against human SN12C cells assessed as cell growth at 10 uM; details: read-out: Activity; summary of the method: as §1
TK-10 = test: Cytotoxicity against human TK10 cells assessed as cell growth at 10 uM; details: read-out: Activity; summary of the method: as §1
UO-31 = test: Cytotoxicity against human UO31 cells assessed as cell growth at 10 uM; details: read-out: Activity; summary of the method: as §1
PC-3 = test: Cytotoxicity against human PC3 cells assessed as cell growth at 10 uM; details: read-out: Activity; summary of the method: as §1
DU-145 = test: Cytotoxicity against human DU145 cells assessed as cell growth at 10 uM; details: read-out: Activity; summary of the method: as §2
MCF7 = test: Cytotoxicity against human MCF7 cells assessed as cell growth at 10 uM; details: read-out: Activity; summary of the method: as §1
MDA-MB-231 = test: Cytotoxicity against human MDA-MB-231 cells assessed as cell growth at 10 uM; details: read-out: Activity; summary of the method: as §1
[1] = Cytotoxicity against human Hs 578T cells assessed as cell growth at 10 uM; details: read-out: Activity; summary of the method: as §2
BT-549 = test: Cytotoxicity against human BT549 cells assessed as cell growth at 10 uM; details: read-out: Activity; summary of the method: as §2
T47D = test: Cytotoxicity against human T47D cells assessed as cell growth at 10 uM; details: read-out: Activity; summary of the method: as §1
MDA-MB-468 = test: Cytotoxicity against human MDA-MB-468 cells assessed as cell growth at 10 uM; details: read-out: Activity; summary of the method: as §1
[2] = Growth inhibition of human NCI60 cells at 10 uM after 48 hrs by sulforhodamine B assay relative to control; details: NCI60, 48 h, read-out: GI
Summary of the method: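 Single-dose NCI screen at 10 µM across the 60-line panel, 48 h exposure at 37 °C after a 24 h preincubation. Adherent cells were fixed with cold TCA and stained with 0.4% SRB, and absorbance was read at 515 nm. Inhibition % was taken as 100 minus growth %, and the mean across all lines was reported.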

CCRF-CEM = test: Cytotoxicity against human CCRF-CEM cells assessed as cell growth at 10 uM; details: read-out: Activity; summary of the method: as §2
HL-60(TB) = test: Cytotoxicity against human HL-60(TB) cells assessed as cell growth at 10 uM; details: read-out: Activity
Summary of the method: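 NCI 60-cell panel screen at a single concentration of 10 µM. Cells are grown in RPMI 1640 with 5% FBS and 2 mM L-glutamine and read by SRB protein staining at 515 nm. Percent growth is measured relative to time-zero and untreated controls; inhibition % is 100 minus growth %.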

K562 = test: Cytotoxicity against human K562 cells assessed as cell growth at 10 uM; details: read-out: Activity; summary of the method: as §2
MOLT-4 = test: Cytotoxicity against human MOLT4 cells assessed as cell growth at 10 uM; details: read-out: Activity; summary of the method: as §1
[3] = Cytotoxicity against human […] cells assessed as cell growth at 10 uM; details: read-out: Activity; summary of the method: as §1
SR = test: Cytotoxicity against human SR cells assessed as cell growth at 10 uM; details: read-out: Activity; summary of the method: as §1
A549 = test: Cytotoxicity against human A549 cells assessed as cell growth at 10 uM; details: read-out: Activity; summary of the method: as §2
EKVX = test: Cytotoxicity against human EKVX cells assessed as cell growth at 10 uM; details: read-out: Activity; summary of the method: as §2
HOP-62 = test: Cytotoxicity against human HOP62 cells assessed as cell growth at 10 uM; details: read-out: Activity; summary of the method: as §2
HOP-92 = test: Cytotoxicity against human HOP92 cells assessed as cell growth at 10 uM; details: read-out: Activity; summary of the method: as §2
NCI-H226 = test: Cytotoxicity against human NCI-H226 cells assessed as cell growth at 10 uM; details: read-out: Activity; summary of the method: as §1
NCI-H23 = test: Cytotoxicity against human NCI-H23 cells assessed as cell growth at 10 uM; details: read-out: Activity; summary of the method: as §1
NCI-H322M = test: Cytotoxicity against human NCI-H322M cells assessed as cell growth at 10 uM; details: read-out: Activity; summary of the method: as §1
NCI-H460 = test: Cytotoxicity against human NCI-H460 cells assessed as cell growth at 10 uM; details: read-out: Activity; summary of the method: as §1
NCI-H522 = test: Cytotoxicity against human NCI-H522 cells assessed as cell growth at 10 uM; details: read-out: Activity; summary of the method: as §1
COLO 205 = test: Cytotoxicity against human COLO205 cells assessed as cell growth at 10 uM; details: read-out: Activity; summary of the method: as §2
HCC 2998 = test: Cytotoxicity against human HCC2998 cells assessed as cell growth at 10 uM; details: read-out: Activity; summary of the method: as §2
HCT-116 = test: Cytotoxicity against human HCT116 cells assessed as cell growth at 10 uM; details: read-out: Activity; summary of the method: as §2
HCT-15 = test: Cytotoxicity against human HCT15 cells assessed as cell growth at 10 uM; details: read-out: Activity; summary of the method: as §2
HT-29 = test: Cytotoxicity against human HT-29 cells assessed as cell growth at 10 uM; details: read-out: Activity; summary of the method: as §2
KM12 = test: Cytotoxicity against human KM12 cells assessed as cell growth at 10 uM; details: read-out: Activity; summary of the method: as §1
SW-620 = test: Cytotoxicity against human SW620 cells assessed as cell growth at 10 uM; details: read-out: Activity; summary of the method: as §1
SF-268 = test: Cytotoxicity against human SF268 cells assessed as cell growth at 10 uM; details: read-out: Activity; summary of the method: as §1
SF-295 = test: Cytotoxicity against human SF295 cells assessed as cell growth at 10 uM; details: read-out: Activity; summary of the method: as §1

Structure (SMILES): COc1cc(C)cc(-c2nn(CC#N)cc2-c2ccnc(-c3ccc(Oc4ccccc4)cc3)c2)c1
- growth at 10 µM (SF-539): 95.3%
- growth at 10 µM (SNB-19): 88.5%
- growth at 10 µM (SNB-75): 74.4%
- growth at 10 µM (U-251): 88.4%
- growth at 10 µM (LOX IMVI): 98%
- growth at 10 µM (Malme-3M): 112%
- growth at 10 µM (M14): 102%
- growth at 10 µM (MDA-MB-435): 98.1%
- growth at 10 µM (SK-MEL-2): 85.2%
- growth at 10 µM (SK-MEL-28): 104%
- growth at 10 µM (SK-MEL-5): 53.8%
- growth at 10 µM (UACC-257): 91.6%
- growth at 10 µM (UACC-62): 65.8%
- growth at 10 µM (IGROV-1): 94.9%
- growth at 10 µM (OVCAR-3): 109%
- growth at 10 µM (OVCAR-4): 82.9%
- growth at 10 µM (OVCAR-5): 90.2%
- growth at 10 µM (OVCAR-8): 84.4%
- growth at 10 µM (NCI/ADR-RES): 80.3%
- growth at 10 µM (SK-OV-3): 95.4%
- growth at 10 µM (786-0): 95%
- growth at 10 µM (A498): 85.3%
- growth at 10 µM (ACHN): 85.4%
- growth at 10 µM (CAKI-1): 78.7%
- growth at 10 µM (RXF 393): 64.2%
- growth at 10 µM (SN12C): 84.8%
- growth at 10 µM (TK-10): 88.6%
- growth at 10 µM (UO-31): 84.8%
- growth at 10 µM (PC-3): 91.9%
- growth at 10 µM (DU-145): 105%
- growth at 10 µM (MCF7): 72.1%
- growth at 10 µM (MDA-MB-231): 88.6%
- growth at 10 µM [1]: 94.3%
- growth at 10 µM (BT-549): 96.3%
- growth at 10 µM (T47D): 20.1%
- growth at 10 µM (MDA-MB-468): 23.6%
- inhibition of growth at 10 µM [2]: 13.5%
- growth at 10 µM (CCRF-CEM): 91.3%
- growth at 10 µM (HL-60(TB)): 91.2%
- growth at 10 µM (K562): 88%
- growth at 10 µM (MOLT-4): 73.7%
- growth at 10 µM [3]: 83%
- growth at 10 µM (SR): 95.8%
- growth at 10 µM (A549): 85.8%
- growth at 10 µM (EKVX): 98.2%
- growth at 10 µM (HOP-62): 96.1%
- growth at 10 µM (HOP-92): 85.5%
- growth at 10 µM (NCI-H226): 66.5%
- growth at 10 µM (NCI-H23): 88.3%
- growth at 10 µM (NCI-H322M): 96.3%
- growth at 10 µM (NCI-H460): 106%
- growth at 10 µM (NCI-H522): 72.5%
- growth at 10 µM (COLO 205): 98.6%
- growth at 10 µM (HCC 2998): 93.9%
- growth at 10 µM (HCT-116): 81.8%
- growth at 10 µM (HCT-15): 71%
- growth at 10 µM (HT-29): 73.9%
- growth at 10 µM (KM12): 100%
- growth at 10 µM (SW-620): 98.6%
- growth at 10 µM (SF-268): 96.9%
- growth at 10 µM (SF-295): 95.1%
